ChEMBL document CHEMBL1148594, “Novel 4-oxo-1,4-dihydroquinoline-3-carboxamide derivatives as new CB2 cannabinoid receptors agonists: synthesis, pharmacological properties and molecular modeling” (J Med Chem, 2006)

Experiments:
Cannabinoid receptor 1 [1] = biological target: T1, Cannabinoid receptor 1 (Homo sapiens, UniProt P21554); assay: Displacement of [3H]SR-141716A from human CB1 receptor at 10 uM
How it was run: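 Single-concentration screen at 10 µM on membranes of CHO cells stably expressing human CB1 (40 µg) against 1 nM [3H]-SR-141716A, 1 h at 30 °C, pH 7.4 Tris/MgCl2/EDTA/0.5% BSA. HU-210 10 µM for nonspecific binding. Reported as percent displacement. At least four experiments in duplicate.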

Cannabinoid receptor 2 [2] = biological target: T2, Cannabinoid receptor 2 (Homo sapiens, UniProt P34972); assay: Displacement of [3H]CP-55940 from human CB2 receptor at 10 uM
T2 sequence (P34972 whole entry): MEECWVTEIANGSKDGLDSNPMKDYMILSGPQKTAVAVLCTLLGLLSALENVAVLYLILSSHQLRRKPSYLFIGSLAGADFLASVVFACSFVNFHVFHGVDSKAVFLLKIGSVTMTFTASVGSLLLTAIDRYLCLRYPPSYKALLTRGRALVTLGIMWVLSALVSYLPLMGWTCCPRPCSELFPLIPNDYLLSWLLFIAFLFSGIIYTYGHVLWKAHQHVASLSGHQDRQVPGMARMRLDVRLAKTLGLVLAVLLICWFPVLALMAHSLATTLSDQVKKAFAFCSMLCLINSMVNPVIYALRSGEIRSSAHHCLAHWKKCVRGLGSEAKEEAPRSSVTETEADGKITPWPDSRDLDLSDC
How it was run: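 Single-concentration screen at 10 µM on CHO-hCB2 membranes (40 µg) against 1 nM [3H]-CP-55,940, 1 h at 30 °C, pH 7.4 Tris/MgCl2/EDTA/0.5% BSA. HU-210 10 µM defines nonspecific binding. Filtered, counted, reported as percent specific radioligand displacement. At least four experiments in duplicate, mean ± SEM.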

Cannabinoid receptor 2 [3] = biological target: T2, Cannabinoid receptor 2; assay: Displacement of [3H]CP-55940 from human CB2 receptor
Cannabinoid receptor 2 [4] = biological target: T2, Cannabinoid receptor 2; assay: Effect on human CB2 receptor stimulation by [35S]GTP-gamma-S binding at 10 uM (basal value set at 100%); assay type: functional
How it was run: (§1)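 CHO-hCB2 membranes (40 µg) at 30 °C for 1 h in pH 7.4 Tris/MgCl2/EDTA/100 mM NaCl/0.1% BSA with 20 µM GDP. Started by 0.05 nM [35S]-GTPγS (final). Nonspecific binding with 100 µM Gpp(NH)p. Stopped with ice-cold buffer, filtered on GF/B, counted. EC50 by nonlinear regression. Single-point tests at 10 µM, three experiments in duplicate, one-way ANOVA with Dunnett test.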

Cannabinoid receptor 2 [5] = biological target: T2, Cannabinoid receptor 2; assay: Effect on [35S]GTP-gamma-S binding to human CB2 receptor; assay type: functional; how it was run: as §1
Cannabinoid receptor 1 [6] = biological target: T1, Cannabinoid receptor 1
[7] = biological target: Cannabinoid receptor (Homo sapiens) (UniProt P34972+P21554); assay: Selectivity ratio of human CB2 receptor versus human CB1 receptor in human; assay type: protein assay
Cannabinoid receptor (Homo sapiens), sequence (P21554 whole entry, looked up): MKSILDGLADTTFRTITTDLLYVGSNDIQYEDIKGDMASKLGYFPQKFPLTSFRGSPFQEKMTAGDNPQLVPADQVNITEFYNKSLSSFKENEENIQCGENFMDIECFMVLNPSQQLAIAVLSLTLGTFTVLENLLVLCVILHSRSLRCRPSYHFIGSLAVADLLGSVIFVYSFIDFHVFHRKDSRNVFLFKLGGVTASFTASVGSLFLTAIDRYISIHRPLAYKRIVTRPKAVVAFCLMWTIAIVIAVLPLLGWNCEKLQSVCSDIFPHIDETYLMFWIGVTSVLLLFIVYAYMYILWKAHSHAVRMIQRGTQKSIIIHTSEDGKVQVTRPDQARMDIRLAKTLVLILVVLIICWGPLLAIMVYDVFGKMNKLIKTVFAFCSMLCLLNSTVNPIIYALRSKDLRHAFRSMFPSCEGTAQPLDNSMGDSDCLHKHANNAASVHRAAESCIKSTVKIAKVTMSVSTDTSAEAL
Cannabinoid receptor (Homo sapiens), sequence (P34972 whole entry, looked up): as the sequence (P34972 whole entry) above
How it was run: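 Ratio of Ki values from [3H]-SR-141716A (hCB1) and [3H]-CP-55,940 (hCB2) competition binding on CHO cell membranes. Ki from IC50 by Cheng-Prusoff, given only when Ki was obtained at both receptors.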

T1 sequence (P21554 whole entry): as the sequence (P21554 whole entry, looked up) above

SMILES	Activity (Cannabinoid receptor 1 [1]) [%]	Activity (Cannabinoid receptor 2 [2]) [%]	Ki (Cannabinoid receptor 2 [3]) [nM]	Activity (Cannabinoid receptor 2 [4]) [%]	Emax (Cannabinoid receptor 2 [5]) [%]	Ki (Cannabinoid receptor 1 [6]) [nM]	Selectivity ratio [7]	EC50 (Cannabinoid receptor 2 [5]) [nM]
CCCCn1cc(C(=O)NCc2ccccc2)c(=O)c2ccccc21	33.6	44.9						
CCCCCn1cc(C(=O)NC23CC4CC(CC(C4)C2)C3)c(=O)c2ccccc21	59	104	16.4	126				
CCCCCn1cc(C(=O)NCCc2ccccc2)c(=O)c2ccccc21	64.8	98.2	201	136				
CCCCCn1cc(C(=O)NCc2ccccc2)c(=O)c2ccccc21	50.5	66.7	> 1000	129				
CCCCCn1cc(C(=O)Nc2ccc(C#N)cc2)c(=O)c2ccccc21	49.6	79.4	772	133				
CCCCCn1cc(C(=O)NC(C)c2ccccc2)c(=O)c2ccccc21 (racemic)	68.3	101	70.8	130				
Cc1c(C(=O)c2cccc3ccccc23)c2cccc3c2n1[C@H](CN1CCOCC1)CO3				128	126			
CCCCCn1cc(C(=O)NCc2ccc(OC)cc2)c(=O)c2ccccc21	< 10	51.7						
CCCCCn1cc(C(=O)NCCCc2ccccc2)c(=O)c2ccccc21	32.8	85.5	> 1000	134				
CCCCCn1cc(C(=O)N[C@@H](C)c2cccc3ccccc23)c(=O)c2ccccc21			> 1000					
CCCCCn1cc(C(=O)NCCc2ccc3c(c2)OCO3)c(=O)c2ccccc21	43.6	88.7	426	136				
CCCCCn1cc(C(=O)N[C@H](C)c2ccccc2)c(=O)c2ccccc21			37.1	124	129	1150	31	16.8
CCCCCn1cc(C(=O)Nc2ccc(OC)cc2)c(=O)c2ccccc21	< 20	60.1						
CCCCCn1cc(C(=O)NC(C)c2ccc3ccccc3c2)c(=O)c2ccccc21 (racemic)	< 10	82.9	> 1000	122				
CCCCn1cc(C(=O)Nc2ccc(OC)cc2)c(=O)c2ccccc21	< 20	50.5						
CCCCCn1cc(C(=O)N2CCOCC2)c(=O)c2ccccc21	< 10	36.5						
CC12CC3CC(C)(C1)CC(NC(=O)c1cn(Cc4ccccc4)c4ccccc4c1=O)(C3)C2	32.5	86.3	664	121				
CCCCCn1cc(C(=O)O)c(=O)c2ccccc21	< 20	< 15						
Cc1ccc(Cn2nc(C(=O)NC3C4(C)CCC(C4)C3(C)C)cc2-c2ccc(Cl)c(C)c2)cc1 (stereo not given)				21.6	21.6			

SMILES	Activity (Cannabinoid receptor 1 [1]) [%]	Activity (Cannabinoid receptor 2 [2]) [%]	Ki (Cannabinoid receptor 2 [3]) [nM]	Activity (Cannabinoid receptor 2 [4]) [%]	Emax (Cannabinoid receptor 2 [5]) [%]	Ki (Cannabinoid receptor 1 [6]) [nM]	Selectivity ratio [7]	EC50 (Cannabinoid receptor 2 [5]) [nM]
CCCCCn1cc(C(=O)Nc2ccc(-c3ccccc3)cc2)c(=O)c2ccccc21	< 20	< 20						
CCCC(C)(C)c1ccc2c(c1)OC(C)(C)[C@@H]1CC=C(C)C[C@@H]21			20.3	148	149			146
CCCCCn1cc(C(=O)Nc2ccc3ccccc3c2)c(=O)c2ccccc21	< 10	63.9						
CCCCCn1cc(C(=O)N[C@H](C)c2cccc3ccccc23)c(=O)c2ccccc21			125	119				
CCCCCCC(C)(C)c1ccc([C@@H]2C[C@H](O)CC[C@H]2CCCO)c(O)c1				146	146			
CCCCCCC(C)(C)c1cc(O)c2c(c1)OC(C)(C)[C@@H]1CC=C(CO)C[C@@H]21				135	135			
CCCCCn1cc(C(=O)NC(C)c2cccc3ccccc23)c(=O)c2ccccc21 (racemic)	35.5	98.9	174	117				
CCCCCn1cc(C(=O)Nc2cccc3ccccc23)c(=O)c2ccccc21	65.9	90.6	371	124		4080	11	
CCCCCn1cc(C(=O)NC23CC4CC(C)(CC(C)(C4)C2)C3)c(=O)c2ccccc21	54.6	95.6	15.8	131	124			14.1
CCCCCn1cc(C(=O)NC2CCCc3ccccc32)c(=O)c2ccccc21 (racemic)	79.7	96.5	60.2	123	124	1050	17	157
CCCCCn1cc(C(=O)N[C@@H](C)c2ccccc2)c(=O)c2ccccc21			784					
CCCCCn1cc(C(=O)N[C@H](C)c2ccc3ccccc3c2)c(=O)c2ccccc21			584	122				
CCCCn1cc(C(=O)Nc2cccc3ccccc23)c(=O)c2ccccc21	45.3	85.4	455	132				
CCCCCCn1cc(C(=O)Nc2cccc3ccccc23)c(=O)c2ccccc21	53.3	80	844	124				
CCCCCn1cc(C(=O)N[C@@H](C)c2ccc3ccccc3c2)c(=O)c2ccccc21			> 5000					
CCCCCCn1cc(C(=O)Nc2ccc(OC)cc2)c(=O)c2ccccc21	< 10	28.2						
CCCCCn1cc(C(=O)NC2C3CC4CC(C3)CC2C4)c(=O)c2ccccc21 (stereo not given)	37.8	104	13.4	130	126	1920	143	24.8
CCCCCn1cc(C(=O)Nc2ccc(Cl)c(Cl)c2)c(=O)c2ccccc21	< 10	68.1	> 1000	116				
CCCCCCn1cc(C(=O)NCc2ccccc2)c(=O)c2ccccc21	37.4	54.6						
